Where “and” joins values, the source holds several entries; their conditions need not be identical. Identical values can stand only once. Entries after “also recorded” stand apart in the source; their conditions may differ. Like-named read-outs stand apart in the source and are kept apart here.
Key:
[1] = biological target: T1, carboxylesterase activity of THP1 cell lysates (Homo sapiens, UniProt P23141); assay: Inhibition of carboxylesterase activity of THP1 cell lysates; type: biochemical
T1 sequence (P23141 18-567): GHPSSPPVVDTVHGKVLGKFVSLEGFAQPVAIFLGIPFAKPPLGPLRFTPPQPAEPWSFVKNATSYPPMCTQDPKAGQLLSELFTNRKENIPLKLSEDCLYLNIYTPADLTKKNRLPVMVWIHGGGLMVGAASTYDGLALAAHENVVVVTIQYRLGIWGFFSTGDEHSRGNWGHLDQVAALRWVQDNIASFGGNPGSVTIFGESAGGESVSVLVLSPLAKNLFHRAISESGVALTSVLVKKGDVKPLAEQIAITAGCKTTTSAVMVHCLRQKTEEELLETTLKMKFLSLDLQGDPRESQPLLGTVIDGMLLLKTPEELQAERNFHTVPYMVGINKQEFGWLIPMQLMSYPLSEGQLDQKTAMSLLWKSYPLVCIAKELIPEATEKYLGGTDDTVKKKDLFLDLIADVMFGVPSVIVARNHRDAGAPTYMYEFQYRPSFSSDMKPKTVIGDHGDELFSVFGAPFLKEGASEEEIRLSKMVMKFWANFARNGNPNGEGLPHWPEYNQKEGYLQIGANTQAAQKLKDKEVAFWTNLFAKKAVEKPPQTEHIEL

recombinant CES1 [2] = biological target: T2, recombinant CES1 (Homo sapiens, UniProt P23141); assay: Inhibition of carboxylesterase activity of recombinant human CES1; type: biochemical; conditions: for Inhibition of carboxylesterase activity of CES1 / Mode of inhibition of recombinant CES1 / Effect on carboxylesterase activity of recombinant CES1 (in words): pNPV; for Inhibition of carboxylesterase activity of CES1: concentration not given; for Mode of inhibition of recombinant CES1: curve fit of fractional inhibition, Dixon plots
T2 sequence (P23141 18-567): T1 sequence (P23141 18-567)

[3] = tested on: THP1 macrophage foam cells; type: cell-based, human; conditions: 10 μM; for Change in intracellular cholesteryl esters vs vehicle control: BSA only acceptor
recombinant CES2 = biological target: T3, recombinant CES2 (Homo sapiens, UniProt O00748); assay: Inhibition of recombinant CES2 activity; type: biochemical
T3 sequence (O00748 27-559): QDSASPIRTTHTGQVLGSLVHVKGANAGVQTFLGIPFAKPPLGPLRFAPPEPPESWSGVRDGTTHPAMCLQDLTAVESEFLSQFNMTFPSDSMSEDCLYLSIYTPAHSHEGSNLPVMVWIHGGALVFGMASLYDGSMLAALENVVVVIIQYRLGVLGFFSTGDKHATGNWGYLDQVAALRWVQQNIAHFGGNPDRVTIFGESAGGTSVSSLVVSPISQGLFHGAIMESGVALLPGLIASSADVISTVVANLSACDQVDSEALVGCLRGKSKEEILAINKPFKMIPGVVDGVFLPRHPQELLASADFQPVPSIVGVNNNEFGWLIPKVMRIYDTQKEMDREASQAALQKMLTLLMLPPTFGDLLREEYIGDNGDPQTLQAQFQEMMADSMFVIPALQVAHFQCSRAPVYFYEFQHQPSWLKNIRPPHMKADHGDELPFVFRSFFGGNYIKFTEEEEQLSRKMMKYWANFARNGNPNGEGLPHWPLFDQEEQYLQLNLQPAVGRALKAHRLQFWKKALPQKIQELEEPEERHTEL

recombinant CES1 [4] = biological target: T2, recombinant CES1; assay: Activity-based probe; type: biochemical
Method in brief: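 Recombinant human CES1 was expressed in baculovirus-infected Spodoptera frugiperda cells and purified. The enzyme was preincubated with test compound for 30 min and then treated with the activity-based probe fluorophosphonate-biotin. IC50 was estimated from probe labelling.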

[5] = cited from earlier work
[6] = tested on: intracellular carboxylesterase activity of THP1 cells; assay: Intracellular carboxylesterase activity in intact THP1 monocytes; type: cell-based, human; conditions: 10 μM, 80 min, pNPV
[7] = biological target: T4, rat CES1 ortholog (Hydrolase A) (Rattus norvegicus, UniProt P16303); assay: Inhibition of rat CES1 ortholog; type: biochemical
T4 sequence (P16303 19-565): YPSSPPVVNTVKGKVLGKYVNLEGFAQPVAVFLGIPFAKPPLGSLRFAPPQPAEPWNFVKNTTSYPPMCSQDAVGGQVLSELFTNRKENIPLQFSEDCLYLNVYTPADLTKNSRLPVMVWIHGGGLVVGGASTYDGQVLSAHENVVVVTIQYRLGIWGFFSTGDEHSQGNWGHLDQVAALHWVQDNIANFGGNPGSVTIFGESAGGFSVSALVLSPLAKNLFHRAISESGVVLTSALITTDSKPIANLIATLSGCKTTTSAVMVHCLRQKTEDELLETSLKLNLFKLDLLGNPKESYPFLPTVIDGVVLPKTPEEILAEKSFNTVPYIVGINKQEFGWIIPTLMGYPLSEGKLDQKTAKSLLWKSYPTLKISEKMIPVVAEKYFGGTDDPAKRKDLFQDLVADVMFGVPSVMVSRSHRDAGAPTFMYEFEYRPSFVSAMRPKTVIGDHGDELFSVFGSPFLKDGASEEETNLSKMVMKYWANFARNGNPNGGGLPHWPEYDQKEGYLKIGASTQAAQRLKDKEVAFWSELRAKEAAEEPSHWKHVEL

recombinant CES1 [8] = biological target: T2, recombinant CES1; type: biochemical; conditions: read-out: Inhibition of CES1 hydrolytic activity toward trans-permethrin, 20 μM AA; trans-permethrin 50 μM; 2% (w/v) fatty acid-free bovine serum albumin added
[9] = Cell lysate IC50, THP1 cell lysate, pNPV 500 μM, 15 min preincubation at 37°C
[10] = CES1 IC50, recombinant CES1, pNPV 500 μM, 15 min preincubation at 37°C
[11] = read-out: CES1 IC50, recombinant CES1, pNPV 500 μM, 15 min preincubation at 37°C

Structure (SMILES): CCCCCCCCCCCCCCCC(=O)O [palmitic acid, Hexadecanoic acid]
- IC50 [1, 9]: > 100 µM
- IC50 (recombinant CES1 [2]; [10]): 25 ± 13 µM

Structure (SMILES): CCCC/C=C\CCCCCCCC(=O)O [myristoleic acid, 9Z-Tetradecenoic acid]
- IC50 [1, 9]: 23 ± 6 µM
- IC50 (recombinant CES1 [2]; [10]): 12 ± 2 µM

Structure (SMILES): CCCCC[C@H](O)/C=C/[C@H]1[C@H](O)CC(=O)[C@@H]1C/C=C\CCCC(=O)O [Prostaglandin E2]
- IC50 (recombinant CES1 [2]; [10]): > 100 µM

Structure (SMILES): CCCCC/C=C\CC1OC1C/C=C\C/C=C\CCCC(=O)O (stereo not drawn) [11,12-EET, 11,12-Epoxy-5Z,8Z,14Z-eicosatrienoic acid]
- IC50 (recombinant CES1 [2]; [11]): 27 ± 1 µM

Structure (SMILES): C[C@H](CCCC(C)(C)O)[C@H]1CC[C@H]2[C@@H]3CC=C4C[C@@H](O)CC[C@]4(C)[C@H]3CC[C@]12C [25-HC, 25-hydroxycholesterol]
- Inhibitory effect on carboxylesterase activity of THP1 cell lysates (in words) ([1]; pNPV): minimal inhibitory effect
- Inhibitory effect on carboxylesterase activity of THP1 cell lysates (in words) ([1]; pNPV, listed as 25-hydroxycholesterol): little inhibitory activity
- Inhibition of carboxylesterase activity of CES1 (recombinant CES1 [2]): < 15%

Structure (SMILES): CC(C)CCC[C@@H](C)[C@H]1CC[C@H]2[C@@H]3C(=O)C=C4C[C@@H](O)CC[C@]4(C)[C@H]3CC[C@]12C [7-ketocholesterol]
- Inhibitory effect on carboxylesterase activity of THP1 cell lysates (in words) ([1]; pNPV): little inhibitory activity; also recorded: minimal inhibitory effect
- Inhibition of carboxylesterase activity of CES1 (recombinant CES1 [2]): < 15%

Structure (SMILES): C[C@@H](CO)CCC[C@@H](C)[C@H]1CC[C@H]2[C@@H]3CC=C4C[C@@H](O)CC[C@]4(C)[C@H]3CC[C@]12C [27-HC, 27-hydroxycholesterol]
- Change in intracellular cholesteryl esters vs vehicle control ([3]; 12 and 24 h): no significant changes
- Change in free cholesterol levels vs vehicle control ([3]; 12 h): significantly reduced
- Inhibition of carboxylesterase activity of THP1 cell lysate ([1]; 50 μM oxysterol, pNPV): ~ 78%
- IC50 ([1]; IC50, carboxylesterase activity of THP1 whole-cell lysates, THP1 whole-cell lysates, pNPV): 0.033 µM
- IC50 (recombinant CES1 [2]): 0.05 ± 0.02 µM
- Ki (recombinant CES1 [2]; Kiapp, recombinant CES1, ester substrate 4-MUBA, data not shown): 10.4 ± 1.3 nM
- Ki (recombinant CES1 [2]; Kiapp, recombinant CES1, substrate pNPV, 15 min preincubation with enzyme): 10 nM and 10.1 nM
- Mode of inhibition of recombinant CES1 (recombinant CES1 [2]): partial non-competitive inhibitor
- inhibition at 0.5 µM (recombinant CES1 [2]; read-out: Maximum inhibition of CES1 activity): ~67%
- IC50 (recombinant CES2): > 5 µM
- IC50 (recombinant CES1 [4]): 40 ± 20 nM
- Predicted solubility limit in aqueous solution [5]: 0.52 µM

Structure (SMILES): CC(C)CCC[C@@H](C)[C@H]1CC[C@H]2[C@@H]3CC=C4C[C@@H](O)CC[C@]4(C)[C@H]3CC[C@]12C [cholesterol]
- Inhibitory effect on carboxylesterase activity of THP1 cell lysates (in words) ([1]; pNPV): little inhibitory activity; also recorded: no inhibitory effect
- Effect on carboxylesterase activity of recombinant CES1 (in words) (recombinant CES1 [2]): almost no effect

Structure (SMILES): CC(C)[C@@H](O)CC[C@@H](C)[C@H]1CC[C@H]2[C@@H]3CC=C4C[C@@H](O)CC[C@]4(C)[C@H]3CC[C@]12C [24(S)-HC, 24(S)-hydroxycholesterol]
- Inhibitory effect on carboxylesterase activity of THP1 cell lysates (in words) ([1]; pNPV): minimal inhibitory effect
- Inhibitory effect on carboxylesterase activity of THP1 cell lysates (in words) ([1]; pNPV, listed as 24(S)-hydroxycholesterol): little inhibitory activity

Structure (SMILES): C[C@H](CC[C@@H]1OC1(C)C)[C@H]1CC[C@H]2[C@@H]3CC=C4C[C@@H](O)CC[C@]4(C)[C@H]3CC[C@]12C [epoxycholesterol, 24(S),25-epoxycholesterol]
- Change in free cholesterol levels vs vehicle control ([3]; 12 and 24 h): reduced
- Change in intracellular cholesteryl esters vs vehicle control ([3]; 12 and 24 h): no significant changes
- Inhibition of carboxylesterase activity of THP1 cell lysate ([1]; 50 μM oxysterol, pNPV): ~ 70%
- IC50 [1, 9]: 8.1 µM

Structure (SMILES): CCCCCCCC/C=C\CCCCCCCC(=O)O [oleic acid, 9Z-Octadecenoic acid]
- IC50 [1, 9]: 11 ± 4 µM
- IC50 (recombinant CES1 [2]; [10]): 7 ± 3 µM

Structure (SMILES): CCOP(=O)(OCC)Oc1ccc([N+](=O)[O-])cc1 [paraoxon]
- Inhibition of intracellular carboxylesterase activity [6]: 87%

Structure (SMILES): CC(C)CC[C@@H](O)[C@@H](C)[C@H]1CC[C@H]2[C@@H]3CC=C4C[C@@H](O)CC[C@]4(C)[C@H]3CC[C@]12C [22(R)-HC, 22(R)-hydroxycholesterol]
- Change in free cholesterol levels vs vehicle control ([3]; 12 h): No change
- Change in intracellular cholesteryl esters vs vehicle control ([3]; 12 h): significant reduction
- Inhibition of carboxylesterase activity of THP1 cell lysate ([1]; 50 μM oxysterol, pNPV): ~ 30%
- Inhibitory effect on carboxylesterase activity of THP1 cell lysates (in words) ([1]; pNPV): little inhibitory activity
- Effect on carboxylesterase activity of recombinant CES1 (in words) (recombinant CES1 [2]): minimal activity

Structure (SMILES): C[C@H](CCC(=O)O)[C@H]1CC[C@H]2[C@@H]3[C@H](O)C[C@@H]4C[C@H](O)CC[C@]4(C)[C@H]3C[C@H](O)[C@]12C [cholate]
- IC50 (recombinant CES1 [2]; read-out: IC50, CES1 enzyme activity, data not shown): ~7000 µM

Structure (SMILES): CCCCC/C=C\C/C=C\C/C=C\CCCCC(=O)O [γ-linolenic acid, 6Z,9Z,12Z-Octadecatrienoic acid]
- IC50 [1, 9]: 23 ± 3 µM
- IC50 (recombinant CES1 [2]; [10]): 19 ± 10 µM

Structure (SMILES): CCCCC/C=C\C/C=C\CCCCCCCC(=O)O [linoleic acid, 9Z,12Z-Octadecadienoic acid]
- IC50 [1, 9]: 20 ± 3 µM
- IC50 (recombinant CES1 [2]; [10]): 9 ± 6 µM

Structure (SMILES): CCCCC/C=C\C/C=C\C/C=C\C/C=C\CCCC(=O)O [AA, 5Z,8Z,11Z,14Z-Eicosatetraenoic acid]
- IC50 [7]: 50 µM
- IC50 toward rat CES1 relative to the human enzyme ([7]; rat vs human CES1): 25 fold
- Inhibition of carboxylesterase activity of THP1 cell lysate ([1]; 100 μM fatty acid, pNPV): ~ 90%
- IC50 [1, 9]: 4 ± 1 µM
- Ki (recombinant CES1 [2]): 1700 nM
- IC50 (recombinant CES1 [2]; [10]): 2 ± 1 µM
- Mode of inhibition of recombinant CES1 (recombinant CES1 [2]): noncompetitive inhibition model
- inhibition at 20 µM (recombinant CES1 [8]): 14%
- IC50 (recombinant CES2): > 100 µM

Structure (SMILES): CCCCC/C=C/C=C1/C(=O)C=C[C@@H]1C/C=C\CCCC(=O)O [15-deoxy-Δ^12,14-Prostaglandin J2]
- IC50 (recombinant CES1 [2]; [11]): 13 ± 3 µM

Structure (SMILES): CCCCC[C@H](O)/C=C/[C@@H]1[C@@H](C/C=C\CCCC(=O)O)[C@@H](O)C[C@H]1O [Prostaglandin F2α]
- IC50 (recombinant CES1 [2]; [10]): > 100 µM

Structure (SMILES): CCCCCCCCCCCCCC(=O)O [myristic acid, Tetradecanoic acid]
- IC50 [1, 9]: 28 ± 4 µM
- IC50 (recombinant CES1 [2]; [10]): 9 ± 3 µM

Structure (SMILES): CCCCCCCCCCCCCCCCCC(=O)O [stearic acid, Octadecanoic acid]
- IC50 [1, 9]: > 100 µM
- IC50 (recombinant CES1 [2]; [10]): > 100 µM

Structure (SMILES): CCCCCC1OC1C/C=C\C/C=C\C/C=C\CCCC(=O)O (stereo not drawn) [14,15-EET]
- IC50 (recombinant CES1 [2]; [11]): 38 ± 1 µM

Source: publication PMC2787731 (Biochimica et biophysica acta, 2009)
